From ChEMBL document CHEMBL2331506, “Design, synthesis, antiviral and cytostatic evaluation of novel isoxazolidine nucleotide analogues with a carbamoyl linker” (Bioorg Med Chem, 2013) come the findings set out here.

The source made the active and inactive calls. No rule for the calls is given here.

For data set [1], the system named is MDCK. Nature of the data set: Cytotoxicity against dog MDCK cells assessed as alteration of cell morphology up to 100 uM by microscopic analysis. The data set is classed as cell-based, Canis lupus familiaris. A digest of the protocol: (§1)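 Uninfected host-cell cultures were exposed to compound and examined by microscopy. Cytotoxicity was expressed as the minimum cytotoxic concentration (MCC) causing a microscopically detectable alteration of normal cell morphology.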

Data set [2] is described as follows: Cytotoxicity against cat CRFK cells assessed as alteration of cell morphology up to 100 uM by microscopic analysis. It counts as cell-based, Felis catus. A digest of the protocol:
as §1

Data set [3] deals with Vero. Nature of the data set: Cytotoxicity against african green monkey Vero cells assessed as alteration of cell morphology up to 100 uM by microscopic analysis. It counts as cell-based. The note with it: chlorocebus sabaeus. A digest of the protocol: as §1
The subject of data set [4] is HeLa. Nature of the data set: Cytotoxicity against human HeLa cells assessed as alteration of cell morphology up to 100 uM by microscopic analysis. The data set is classed as cell-based. A digest of the protocol:
as §1

Data set [5] concerns HEL. Nature of the data set: Cytotoxicity against human HEL cells assessed as alteration of cell morphology up to 100 uM by microscopic analysis. It counts as cell-based. A digest of the protocol:
as §1

The subject of data set [6] is Human immunodeficiency virus 2. The experiment in a line: Antiviral activity against Human immunodeficiency virus 2 ROD infected in human CEM cells assessed as reduction of virus-induced giant cell formation at 250 uM after 4 to 5 days. It counts as functional, organism-based. Conditions: CCRF-CEM. A digest of the protocol:
(§2)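 CEM cells at 3 × 10^5 cells/mL were infected with HIV at 100 CCID50 per mL in the presence of compound dilutions. They were held 4–5 days at 37 °C in humidified CO2. Syncytium (giant cell) formation was scored microscopically, and EC50 was taken as the concentration inhibiting giant cell formation by 50%.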

Data set [7] has as its system Human immunodeficiency virus 1. Nature of the data set: Antiviral activity against Human immunodeficiency virus 1 3B infected in human CEM cells assessed as reduction of virus-induced giant cell formation at 250 uM after 4 to 5 days. The data set is classed as functional, organism-based. Conditions: CCRF-CEM. A digest of the protocol: as §2
Data set [8] deals with Feline coronavirus. Nature of the data set: Antiviral activity against Feline coronavirus infected in cat CRFK cells assessed as reduction of virus-induced cytopathogenicity at 250 uM. The data set is classed as functional, organism-based. In general terms: Cytopathic effects are the visible damage that an infection or toxin causes in cultured cells.
In data set [9] the test system is Felid alphaherpesvirus 1. Nature of the data set: Antiviral activity against Feline herpes virus infected in cat CRFK cells assessed as reduction of virus-induced cytopathogenicity at 250 uM. It counts as functional, organism-based.
Data set [10] relates to Influenza B virus. Nature of the data set: Antiviral activity against Influenza B virus infected in dog MDCK cells assessed as reduction of virus-induced cytopathogenicity at 250 uM. The data set is classed as functional, organism-based. A digest of the protocol:
(§3)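 Confluent cell monolayers were infected with 100 CCID50 of virus while exposed to varying compound concentrations. Cytopathicity was scored once it was complete in untreated infected controls. EC50 was taken as the concentration that reduced virus-induced cytopathogenicity by 50%.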

Data set [11] has as its system Influenza A virus. The experiment in a line: Antiviral activity against Influenza A virus H3N2 infected in dog MDCK cells assessed as reduction of virus-induced cytopathogenicity at 250 uM. The data set is classed as functional, organism-based. A digest of the protocol: as §3
The subject of data set [12] is Influenza A virus. The experiment in a line: Antiviral activity against Influenza A virus H1N1 infected in dog MDCK cells assessed as reduction of virus-induced cytopathogenicity at 250 uM. It counts as functional, organism-based. A digest of the protocol:
as §3

In data set [13] the test system is Punta Toro virus. The experiment in a line: Antiviral activity against Punta Toro virus infected in african green monkey Vero cells assessed as reduction of virus-induced cytopathogenicity at 250 uM. It counts as functional, organism-based. A digest of the protocol: (§4)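 Confluent monolayers (HEL fibroblasts, Vero, or HeLa cells as listed) were infected with 100 CCID50 of virus in the presence of varying compound concentrations. Virus-induced cytopathicity or plaque formation was scored once cytopathicity was complete in untreated infected controls. EC50 was taken as the concentration reducing cytopathogenicity or plaque formation by 50%.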

Data set [14] concerns Sindbis virus. The experiment in a line: Antiviral activity against Sindbis virus infected in african green monkey Vero cells assessed as reduction of virus-induced cytopathogenicity at 250 uM. It counts as functional, organism-based. A digest of the protocol: as §4
In data set [15] the test system is Coxsackievirus B4. The experiment in a line: Antiviral activity against Coxsackievirus B4 infected in african green monkey Vero cells assessed as reduction of virus-induced cytopathogenicity at 250 uM. It counts as functional, organism-based. A digest of the protocol: as §4
The subject of data set [16] is Mammalian orthoreovirus 1. The experiment in a line: Antiviral activity against Reovirus 1 infected in african green monkey Vero cells assessed as reduction of virus-induced cytopathogenicity at 250 uM. It counts as functional, organism-based. A digest of the protocol: as §4
Data set [17] relates to Human respirovirus 3. The experiment in a line: Antiviral activity against Parainfluenza virus 3 infected in african green monkey Vero cells assessed as reduction of virus-induced cytopathogenicity at 250 uM. The data set is classed as functional, organism-based. A digest of the protocol:
as §4

The subject of data set [18] is Respiratory syncytial virus. The experiment in a line: Antiviral activity against Respiratory syncytial virus long infected in human HeLa cells assessed as reduction of virus-induced cytopathogenicity at 250 uM. The data set is classed as functional, organism-based. A digest of the protocol: as §4
Data set [19] has as its system Vesicular stomatitis virus. The experiment in a line: Antiviral activity against Vesicular stomatitis virus infected in human HeLa cells assessed as reduction of virus-induced cytopathogenicity at 250 uM. It counts as functional, organism-based. A digest of the protocol:
as §3

Data set [20] concerns Human alphaherpesvirus 1. The experiment in a line: Antiviral activity against thymidine kinase-deficient, ACV-resistant Herpes simplex virus 1 KOS infected in human HEL cells assessed as reduction of virus-induced cytopathogenicity at 250 uM. The data set is classed as functional, organism-based. A digest of the protocol:
as §3

For data set [21], the system named is Vesicular stomatitis virus. Nature of the data set: Antiviral activity against Vesicular stomatitis virus infected in human HEL cells assessed as reduction of virus-induced cytopathogenicity at 250 uM. It counts as functional, organism-based. A digest of the protocol:
as §3

The subject of data set [22] is Human alphaherpesvirus 2. The experiment in a line: Antiviral activity against Herpes simplex virus 2 G infected in human HEL cells assessed as reduction of virus-induced cytopathogenicity at 250 uM. It counts as functional, organism-based. The note with it: strain G. A digest of the protocol:
as §4

Data set [23] deals with Human alphaherpesvirus 1. The experiment in a line: Antiviral activity against Herpes simplex virus 1 KOS infected in human HEL cells assessed as reduction of virus-induced cytopathogenicity at 250 uM. The data set is classed as functional, organism-based. A digest of the protocol:
as §4

Take `CCOP(=O)(OCC)[C@@H]1C[C@H](C(=O)Nc2ccc(F)cc2F)ON1C` (mixture of isomers): the Activity result in [1], in data set [2], in data set [3], in data set [4] and in data set [5] was “Non-toxic” throughout. For the same molecule, the inhibition entry in data set [6], in [7], in data set [8], in data set [9], in data set [10] and in data set [11] was “inactive” in each case. The inhibition entry in data set [12], in data set [13], in [14], in data set [15], in [16] and in [17] was “inactive” in each case. Further, the inhibition entry in data set [18], in data set [19], in data set [20], in data set [21], in data set [22] and in data set [23] was “inactive” each time.

`CCOP(=O)(OCC)[C@@H]1C[C@H](C(=O)Nc2cc(OC)cc(OC)c2)ON1C` (mixture of isomers): the Activity result in [1], in data set [2], in [3], in data set [4] and in data set [5] was “Non-toxic” each time. In addition, the inhibition result in [6], in [7], in data set [8], in [9], in data set [10] and in data set [11] was “inactive” in each case. For the same molecule, the inhibition entry in data set [12], in data set [13], in data set [14], in [15], in [16] and in data set [17] was “inactive” in each case. For the same molecule, the inhibition result in data set [18], in [19], in [20], in data set [21], in data set [22] and in data set [23] was “inactive” in each case.

Consider `CCOP(=O)(OCC)[C@H]1C[C@H](C(=O)Nc2cc(OC)c(OC)c(OC)c2)ON1C` (mixture of isomers), for which the Activity result in data set [1], in data set [2], in [3], in data set [4] and in data set [5] was “Non-toxic” throughout. Also, the inhibition entry in data set [6], in data set [7], in data set [8], in [9], in [10] and in data set [11] was “inactive” each time. For the same molecule, the inhibition entry in data set [12], in [13], in [14], in [15], in data set [16] and in data set [17] was “inactive” throughout. Further, the inhibition entry in [18], in data set [19], in [20], in data set [21], in data set [22] and in [23] was “inactive” throughout.

Turning to `CCOP(=O)(OCC)[C@@H]1C[C@H](C(=O)Nc2cccc([N+](=O)[O-])c2)ON1C` (mixture of isomers), the Activity entry in [1], in [2], in [3], in data set [4] and in [5] was “Non-toxic” throughout. Besides, the inhibition result in [6], in data set [7], in data set [8], in data set [9], in data set [10] and in data set [11] was “inactive” each time. The inhibition entry in data set [12], in data set [13], in data set [14], in [15], in data set [16] and in data set [17] was “inactive” throughout. The inhibition entry in [18], in data set [19], in data set [20], in data set [21], in data set [22] and in data set [23] was “inactive” throughout.

As for `CCOP(=O)(OCC)[C@@H]1C[C@H](C(=O)Nc2ccc(C#N)cc2)ON1C` (mixture of isomers), the Activity entry in data set [1], in data set [2], in data set [3], in [4] and in data set [5] was “Non-toxic” throughout. In addition, the inhibition result in [6], in data set [7], in [8], in data set [9], in data set [10] and in data set [11] was “inactive” throughout. Further, the inhibition entry in data set [12], in [13], in data set [14], in data set [15], in [16] and in data set [17] was “inactive” each time. Moreover, the inhibition entry in data set [18], in data set [19], in [20], in data set [21], in data set [22] and in [23] was “inactive” in each case.

Take `CCOP(=O)(OCC)[C@H]1C[C@H](C(=O)Nc2cccc(C)c2)ON1C` (racemic): the Activity result in [1], in data set [2], in [3], in data set [4] and in [5] was “Non-toxic” in each case. The inhibition result in data set [6], in [7], in [8], in [9], in data set [10] and in data set [11] was “inactive” throughout. Besides, the inhibition result in data set [12], in [13], in [14], in data set [15], in data set [16] and in [17] was “inactive” in each case. Also, the inhibition result in data set [18], in [19], in data set [20], in [21], in data set [22] and in data set [23] was “inactive” in each case.
